Measurements reported in ChEMBL document CHEMBL1641493, “Discovery of fused 5,6-bicyclic heterocycles as γ-secretase modulators” (Bioorg Med Chem Lett, 2011).
The source made the active and inactive calls. The rule behind the calls is not given here.

Molecular target: Gamma-secretase (Homo sapiens) (UniProt Q96BI3+Q9NZ42+Q8WW43+P49768+Q92542+P49810)
Assay: Selectivity ratio of IC50 for gamma secretase-mediated total amyloid beta production to IC50 for gamma secretase-mediated amyloid beta42 production in HEK293 cells
Assay type: cell-based
How it was run: (§1)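 HEK293 cells stably transfected with APPsw-lon (pcDNA3.1) treated with compound for 5 h. Aβ in the conditioned medium measured by MSD electrochemiluminescent sandwich immunoassay, using TAG-G2-11/biotin-4G8 for Aβ42 and TAG-W02/biotin-4G8 for total Aβ. IC50 values derived for each, and the ratio taken as total Aβ IC50 over Aβ42 IC50.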

Structure (SMILES)	Ratio IC50
COc1cc(-c2nnc3n2CCCN3Cc2ccc(Cl)c(Cl)c2)ccc1-n1cnc(C)c1	159
COc1cc(-c2nnc3n2CCCN3CCc2ccc(F)cc2)ccc1-n1cnc(C)c1	32
COc1cc(-c2nnc3n2CCCN3Cc2ccc(C#N)cc2)ccc1-n1cnc(C)c1	3
COc1cc(-c2noc3c2CCCN3[C@@H](C)c2ccc(F)cc2)ccc1-n1cnc(C)c1	29
COc1cc(-c2nnc3n2CCCN3C(=O)Cc2ccc(F)cc2)ccc1-n1cnc(C)c1	10
CC[C@@H](c1ccc(F)cc1)N1CCCc2c(-c3ccc(-n4cnc(C)c4)c(OC)c3)noc21	17
CCC(c1cc(F)c(F)c(F)c1)N1CCCc2c(-c3ccc(-n4cnc(C)c4)c(OC)c3)n[nH]c21 (stereo not drawn)	99
COc1cc(-c2onc3c2CCCN3[C@@H](C)c2ccc(F)cc2)ccc1-n1cnc(C)c1	38
COc1cc(-c2nnc3n2CCCN3C(=O)N2CCOCC2)ccc1-n1cnc(C)c1	1
COc1cc(-c2nnc3n2CCCN3C(C)c2ccc(F)cc2)ccc1-n1cnc(C)c1 (stereo not drawn)	39
CC[C@H](c1cc(F)c(F)c(F)c1)N1CCCc2c(-c3ccc(-n4cnc(C)c4)c(OC)c3)n[nH]c21	96
COc1cc(-c2onc3c2CCCN3[C@@H](C)c2ccccc2)ccc1-n1cnc(C)c1	37
CCCCCN1CCCn2c(-c3ccc(-n4cnc(C)c4)c(OC)c3)nnc21	14
COc1cc(-c2nnc3n2CCCN3C(c2ccccc2)C2CC2)ccc1-n1cnc(C)c1 (stereo not drawn)	1
CCCC(c1ccc(F)cc1)N1CCCn2c(-c3ccc(-n4cnc(C)c4)c(OC)c3)nnc21 (stereo not drawn)	138
COc1cc(-c2nnc3n2CCCN3S(=O)(=O)c2ccc(F)cc2)ccc1-n1cnc(C)c1	9
COc1cc(-c2noc3c2CCCN3[C@@H](C)c2cc(F)c(F)c(F)c2)ccc1-n1cnc(C)c1	37

Structure (SMILES)	Ratio IC50
COc1cc(-c2nnc3n2CCCN3C(C)c2cc(F)c(F)c(F)c2)ccc1-n1cnc(C)c1 (stereo not drawn)	165
COc1cc(-c2nnc3n2CCCN3C(=O)C(C)c2ccc(F)cc2)ccc1-n1cnc(C)c1 (stereo not drawn)	41
CCC(c1ccc(F)cc1)N1CCCn2c(-c3ccc(-n4cnc(C)c4)c(OC)c3)nnc21 (stereo not drawn)	128
COc1cc(-c2n[nH]c3c2CCCN3C(C)c2ccc(F)cc2)ccc1-n1cnc(C)c1 (stereo not drawn)	46
COc1cc(-c2nnc3n2CCCN3C(c2ccc(F)cc2)C2CC2)ccc1-n1cnc(C)c1 (stereo not drawn)	1
COc1cc(-c2onc3c2CCCN3Cc2ccc(F)cc2)ccc1-n1cnc(C)c1	48
COc1cc(-c2onc3c2CCCN3Cc2cc(F)cc(F)c2)ccc1-n1cnc(C)c1	46
COc1cc(-c2nnc3n2CCCN3Cc2ccc(F)c(F)c2)ccc1-n1cnc(C)c1	36
COc1ccc(CN2CCCn3c(-c4ccc(-n5cnc(C)c5)c(OC)c4)nnc32)cc1	14
COc1cc(-c2noc3c2CCCN3[C@@H](C)c2cc(F)cc(F)c2)ccc1-n1cnc(C)c1	21
COc1cc(-c2nnc3n2CCCN3)ccc1-n1cnc(C)c1	1
CC[C@@H](c1cc(F)c(F)c(F)c1)N1CCCc2c(-c3ccc(-n4cnc(C)c4)c(OC)c3)n[nH]c21	164
COc1cc(-c2nnc3n2CCCN3Cc2ccc(F)cc2)ccc1-n1cnc(C)c1	31
COc1cc(-c2noc3c2CCCN3[C@H](C)c2ccc(F)cc2)ccc1-n1cnc(C)c1	14
COc1cc(-c2nnc3n2CCCN3C(=O)c2ccc(F)cc2)ccc1-n1cnc(C)c1	1
COc1cc(-c2nnc3n2CCCN3C(C)c2c(F)cc(F)cc2F)ccc1-n1cnc(C)c1 (stereo not drawn)	58
CCCCC(=O)N1CCCn2c(-c3ccc(-n4cnc(C)c4)c(OC)c3)nnc21	10

Test system: Rattus norvegicus
Assay: Antialzheimer activity in CD rat assessed as decrease in amyloid beta42 level in brain at 30 mg/kg, po after 3 hrs
Assay type: functional
How it was run: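 Male CD rats (~100 g) dosed orally at 30 mg/kg in 20% hydroxypropyl β-cyclodextrin, brains taken 3 h later and frozen on dry ice. Half cortex homogenized and extracted in 5 M guanidine-HCl/50 mM Tris-HCl pH 8, sonicated, and cleaned up by solid-phase extraction. Eluate dried and resuspended in PBS/0.5% Tween 20, then Aβ42 read by AlphaLISA. Result given as % change.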

Structure (SMILES)	inhibition in vivo at 30 mg/kg	inhibition
COc1cc(/C=C2\CCCN([C@@H](C)c3ccc(F)cc3)C2=O)ccc1-n1cnc(C)c1	44%	–
COc1cc(-c2onc3c2CCCN3Cc2ccc(F)cc2)ccc1-n1cnc(C)c1	–	inactive

Test system: Rattus norvegicus
Assay: Antialzheimer activity in CD rat assessed as decrease in amyloid beta42 level in CSF at 30 mg/kg, po after 3 hrs
Assay type: functional
How it was run: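 Male CD rats (~100 g) given a single oral dose of 30 mg/kg formulated in 20% hydroxypropyl β-cyclodextrin. CSF sampled 3 h after dosing, stored at -80 °C, and CSF Aβ42 quantified with AlphaLISA amyloid assay kits. Effect expressed as % change in Aβ42.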

Structure (SMILES)	inhibition in vivo at 30 mg/kg	inhibition
COc1cc(/C=C2\CCCN([C@@H](C)c3ccc(F)cc3)C2=O)ccc1-n1cnc(C)c1	55%	–
COc1cc(-c2onc3c2CCCN3Cc2ccc(F)cc2)ccc1-n1cnc(C)c1	–	inactive
CC[C@@H](c1cc(F)c(F)c(F)c1)N1CCCc2c(-c3ccc(-n4cnc(C)c4)c(OC)c3)n[nH]c21	26%	–

Molecular target: Gamma-secretase
Assay: Inhibition of gamma secretase-mediated amyloid beta42 production in HEK293 cells by sandwich immunoassay
Assay type: cell-based, Homo sapiens
How it was run: as §1

Structure (SMILES)	IC50
COc1cc(-c2nnc3n2CCCN3Cc2ccc(Cl)c(Cl)c2)ccc1-n1cnc(C)c1	126 nM
COc1cc(-c2nnc3n2CCCN3CCc2ccc(F)cc2)ccc1-n1cnc(C)c1	619 nM
COc1cc(-c2nnc3n2CCCN3Cc2ccc(C#N)cc2)ccc1-n1cnc(C)c1	2530 nM
COc1cc(-c2noc3c2CCCN3[C@@H](C)c2ccc(F)cc2)ccc1-n1cnc(C)c1	448 nM
COc1cc(-c2nnc3n2CCCN3C(=O)Cc2ccc(F)cc2)ccc1-n1cnc(C)c1	1920 nM
CC[C@@H](c1ccc(F)cc1)N1CCCc2c(-c3ccc(-n4cnc(C)c4)c(OC)c3)noc21	875 nM
CCC(c1cc(F)c(F)c(F)c1)N1CCCc2c(-c3ccc(-n4cnc(C)c4)c(OC)c3)n[nH]c21 (stereo not drawn)	201 nM
COc1cc(-c2onc3c2CCCN3[C@@H](C)c2ccc(F)cc2)ccc1-n1cnc(C)c1	465 nM
COc1cc(-c2nnc3n2CCCN3C(=O)N2CCOCC2)ccc1-n1cnc(C)c1	20000 nM
COc1cc(-c2nnc3n2CCCN3C(C)c2ccc(F)cc2)ccc1-n1cnc(C)c1 (stereo not drawn)	509 nM
CC[C@H](c1cc(F)c(F)c(F)c1)N1CCCc2c(-c3ccc(-n4cnc(C)c4)c(OC)c3)n[nH]c21	209 nM
COc1cc(-c2onc3c2CCCN3[C@@H](C)c2ccccc2)ccc1-n1cnc(C)c1	537 nM
CCCCCN1CCCn2c(-c3ccc(-n4cnc(C)c4)c(OC)c3)nnc21	1410 nM
COc1cc(-c2nnc3n2CCCN3C(c2ccccc2)C2CC2)ccc1-n1cnc(C)c1 (stereo not drawn)	20000 nM
CCCC(c1ccc(F)cc1)N1CCCn2c(-c3ccc(-n4cnc(C)c4)c(OC)c3)nnc21 (stereo not drawn)	145 nM
COc1cc(-c2nnc3n2CCCN3S(=O)(=O)c2ccc(F)cc2)ccc1-n1cnc(C)c1	2210 nM
COc1cc(-c2noc3c2CCCN3[C@@H](C)c2cc(F)c(F)c(F)c2)ccc1-n1cnc(C)c1	540 nM

Structure (SMILES)	IC50
COc1cc(-c2nnc3n2CCCN3C(C)c2cc(F)c(F)c(F)c2)ccc1-n1cnc(C)c1 (stereo not drawn)	116 nM
COc1cc(-c2nnc3n2CCCN3C(=O)C(C)c2ccc(F)cc2)ccc1-n1cnc(C)c1 (stereo not drawn)	485 nM
CCC(c1ccc(F)cc1)N1CCCn2c(-c3ccc(-n4cnc(C)c4)c(OC)c3)nnc21 (stereo not drawn)	156 nM
COc1cc(-c2n[nH]c3c2CCCN3C(C)c2ccc(F)cc2)ccc1-n1cnc(C)c1 (stereo not drawn)	164 nM
COc1cc(-c2nnc3n2CCCN3C(c2ccc(F)cc2)C2CC2)ccc1-n1cnc(C)c1 (stereo not drawn)	16400 nM
COc1cc(-c2onc3c2CCCN3Cc2ccc(F)cc2)ccc1-n1cnc(C)c1	356 nM
COc1cc(-c2onc3c2CCCN3Cc2cc(F)cc(F)c2)ccc1-n1cnc(C)c1	440 nM
COc1cc(-c2nnc3n2CCCN3Cc2ccc(F)c(F)c2)ccc1-n1cnc(C)c1	552 nM
COc1ccc(CN2CCCn3c(-c4ccc(-n5cnc(C)c5)c(OC)c4)nnc32)cc1	1410 nM
COc1cc(-c2noc3c2CCCN3[C@@H](C)c2cc(F)cc(F)c2)ccc1-n1cnc(C)c1	935 nM
COc1cc(-c2nnc3n2CCCN3)ccc1-n1cnc(C)c1	20000 nM
CC[C@@H](c1cc(F)c(F)c(F)c1)N1CCCc2c(-c3ccc(-n4cnc(C)c4)c(OC)c3)n[nH]c21	122 nM
COc1cc(-c2nnc3n2CCCN3Cc2ccc(F)cc2)ccc1-n1cnc(C)c1	649 nM
COc1cc(-c2noc3c2CCCN3[C@H](C)c2ccc(F)cc2)ccc1-n1cnc(C)c1	1390 nM
COc1cc(-c2nnc3n2CCCN3C(=O)c2ccc(F)cc2)ccc1-n1cnc(C)c1	19300 nM
COc1cc(-c2nnc3n2CCCN3C(C)c2c(F)cc(F)cc2F)ccc1-n1cnc(C)c1 (stereo not drawn)	342 nM
CCCCC(=O)N1CCCn2c(-c3ccc(-n4cnc(C)c4)c(OC)c3)nnc21	2070 nM
